According to ChEMBL document CHEMBL1123464, “Analogues of platelet activating factor. 5. Multiple oxygen substitution of the alkoxy chain” (J Med Chem, 1986):

Tests used:
Oryctolagus cuniculus [1] = species on record: Oryctolagus cuniculus; test: Compound was evaluated in rabbit-platelet rich plasma (PRP) for the molar concentration required to produce 50% of maximum aggregation; type: functional
Summary of the method: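 Rabbit platelet-rich plasma; aggregation dose-response curves over 10^-4 to 10^-9 M, two to six replicates per dose level; EC50 is the molar concentration giving 50% of the compound's own maximum aggregation; n counts independent curve determinations.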

[2] = Ratio value is (MAPB/platelet EC50)*10e-8; type: functional
Summary of the method: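 Selectivity index: intravenous hypotensive dose (SHR, 50 mmHg MABP drop) divided by rabbit PRP aggregation EC50; compared against racemic C16-PAF standard to judge separation of hypotensive and aggregatory effects.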

Oryctolagus cuniculus [3] = species on record: Oryctolagus cuniculus; test: Compound was evaluated in rabbit-platelet rich plasma (PRP) for the maximum aggregation response observed at 1.9*10e-4 molar concentration; type: functional
Rattus norvegicus = test: Compound was evaluated in spontaneous hypertensive rats (SHR) for the intravenous dose required to decrease mean arterial blood pressure (MABP) 50 mmHg; type: functional, Artery
Summary of the method: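 Spontaneously hypertensive rats, intravenous dosing; mean arterial blood pressure monitored; dose lowering MABP by 50 mmHg extrapolated from the dose-response curve.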

Oryctolagus cuniculus [4] = species on record: Oryctolagus cuniculus; test: Compound was evaluated in rabbit-platelet rich plasma (PRP) for the maximum aggregation response observed 6.8*10e-6 molar concentration; type: functional

**Q.** What does the source list for `CCCCCCCCCCOCCOCCOCC(COP(=O)([O-])OCC[N+](C)(C)C)OC(C)=O` (configuration not stated)?
**A.** EC50 (Oryctolagus cuniculus [1]): 130 nM; Ratio [2]: 0.99; Max aggregation (Oryctolagus cuniculus [3]): 61; Dose (Rattus norvegicus): 0.0129 mg/kg

**Q.** For `COCCOCCOCCCCCCCCOCC(COP(=O)([O-])OCC[N+](C)(C)C)OC(C)=O` (configuration not stated), which EC50 (Oryctolagus cuniculus [1]) is on record?
**A.** The EC50 was 5300 nM.

**Q.** What about the Ratio [2] of the same compound?
**A.** The Ratio was 0.15.

**Q.** What about the Max aggregation (Oryctolagus cuniculus [3]) of the same compound?
**A.** The Max aggregation was 67.

**Q.** What about the Dose (Rattus norvegicus) of the same compound?
**A.** Its Dose is 0.0805 mg/kg.

**Q.** Which EC50 (Oryctolagus cuniculus [1]) does the source give for `CCCCCCCCCCCCCCCCOCC(COP(=O)([O-])OCC[N+](C)(C)C)OC(C)=O` (configuration not stated) [PLATELET ACTIVATING FACTOR] here?
**A.** Its EC50 is 26.5 nM.

**Q.** What about the Ratio [2] of the same compound?
**A.** Its Ratio is 0.47.

**Q.** And the Max aggregation (Oryctolagus cuniculus [4])?
**A.** Its Max aggregation is 71.

**Q.** What about the Dose (Rattus norvegicus) of the same compound?
**A.** Its Dose is 0.00125 mg/kg.
